Measured values taken from ChEMBL document CHEMBL1135717, “Minor groove DNA binders as antimicrobial agents. 1. Pyrrole tetraamides are potent antibacterials against vancomycin resistant Enterococci [corrected] and methicillin resistant Staphylococcus aureus” (J Med Chem, 2002).
In brackets after ≈: the same amount, converted by molar mass.

How the values were obtained:
[1] = system: Enterococcus; assay: In vitro antimicrobial activity against Vancomycin resistant enterococcus strain BM4147; format: functional
In short: (§1)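 Broth microdilution MIC per NCCLS M7-A4. Compounds dissolved fresh in DMSO as 10 mM stock, then diluted in BHI medium for VRE (BM4147, UCD3) or Mueller-Hinton medium for MRSA. Seven 1:2 serial dilutions gave test concentrations of 45.5 to 0.7 μM. MIC read by visual inspection of wells after 2 days.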

[2] = system: Staphylococcus aureus; assay: In vitro antimicrobial activity against Methicillin resistant Staphylococcus aureus; format: functional; in short: as §1
[3] = Toxicity assessed in human T-cells using a colorimetric cell proliferation assay.; format: cell-based
In short: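 CCRF-CEM human leukemia T-cells in RPMI-1640 with 10% FBS and gentamicin 0.1 mg/mL, seeded at 4 × 10^4 cells/well. Compound added at start at 50, 25, 12.5 and 6.3 μM. WST-1 cleavage read by absorbance at 440 nm at 24, 48 and 72 h. Value reported as lowest % of no-compound control, typically 72 h at 50 μM. At least triplicate.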

[4] = system: Nucleic Acid; assay: DNA binding measured as Changes in the DNA melting temperature of an AT-rich dodecamer (CGATTATTAAGC) (GCTTAATAATCG) upon binding of an equimolar amount of compound; format: nucleic-acid assay
In short: (§2)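 Melting monitored by UV absorbance at 260 nm in 10 mM HEPES pH 7.2, 0.1 mM EDTA, 50 mM NaCl. 12-bp AT-rich oligo at 5 μM mixed with compound at equimolar ratio. Temperature ramped 15 to 95 °C at 0.2 °C/min. Tm by derivative method, checked by hyperchromicity. ΔTm is Tm with compound minus Tm without. At least duplicate.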

[5] = system: Enterococcus; assay: In vitro antimicrobial activity against Vancomycin resistant enterococcus strain UCD-3; format: functional; in short: as §1
[6] = system: Nucleic Acid; assay: Changes in the DNA melting temperature of an AT-rich dodecamer (CGATTATTAAGC) (GCTTAATAATCG) upon binding of an equimolar amount of compound; format: nucleic-acid assay; in short: as §2

CC(C)CCn1cc(NC(=O)c2cnc(C(=O)Nc3cc(C(=O)NCCC(=N)N)n(CCC(C)C)c3)cn2)cc1C(=O)NCCC(=N)N
MIC [1]: 2.8 µM (≈ 1.86 µg/mL) | MIC [2]: 2.8 µM (≈ 1.86 µg/mL) | NCC [3]: 32% | ΔTm [4]: 20 °C | MIC [5]: 2.8 µM (≈ 1.86 µg/mL)

N=C(N)CCNC(=O)c1cc(NC(=O)c2ccc(C(=O)Nc3cc(C(=O)NCCC(=N)N)n(CC4CC4)c3)cc2)cn1CC1CC1
MIC [1]: 2.8 µM (≈ 1.76 µg/mL) | MIC [2]: 1.4 µM (≈ 0.88 µg/mL) | NCC [3]: 72% | ΔTm [4]: 28 °C | MIC [5]: 0.7 µM (≈ 0.44 µg/mL)

CC(C)CCn1cc(NC(=O)c2ccc(C(=O)Nc3cc(C(=O)NCCC4=NCCCN4)n(CCC(C)C)c3)cc2)cc1C(=O)NCCC1=NCCCN1
MIC [1]: 0.7 µM (≈ 0.519 µg/mL) | MIC [2]: 0.7 µM (≈ 0.519 µg/mL) | NCC [3]: 51% | ΔTm [4]: 28 °C | MIC [5]: 0.7 µM (≈ 0.519 µg/mL)

N=C(N)CCNC(=O)c1cc(NC(=O)c2cnc(C(=O)Nc3cc(C(=O)NCCC(=N)N)n(CC4CC4)c3)cn2)cn1CC1CC1
MIC [1]: 2.8 µM (≈ 1.77 µg/mL) | MIC [2]: 2.8 µM (≈ 1.77 µg/mL) | NCC [3]: 90% | ΔTm [4]: 23 °C | MIC [5]: 5.7 µM (≈ 3.6 µg/mL)

CC(C)CCn1cc(NC(=O)C2CCC(C(=O)Nc3cc(C(=O)NCCC(=N)N)n(CCC(C)C)c3)CC2)cc1C(=O)NCCC(=N)N (stereo not given)
MIC [1]: > 45.5 µM | MIC [2]: 11.4 µM (≈ 7.6 µg/mL) | NCC [3]: 88% | ΔTm [4]: 11 °C | MIC [5]: > 45.5 µM

Cn1cc(NC(=O)c2ccc(C(=O)Nc3cc(C(=O)NCCC(=N)N)n(C)c3)cc2)cc1C(=O)NCCC(=N)N
MIC [1]: 22.2 µM (≈ 12.2 µg/mL) | MIC [2]: 22.7 µM (≈ 12.5 µg/mL) | NCC [3]: 56% | ΔTm [6]: 30 | MIC [5]: > 45.5 µM

Cc1cc(C(=O)Nc2cc(C(=O)NCCC(=N)N)n(CCC(C)C)c2)ccc1C(=O)Nc1cc(C(=O)NCCC(=N)N)n(CCC(C)C)c1
MIC [1]: 1.4 µM (≈ 0.945 µg/mL) | MIC [2]: 0.7 µM (≈ 0.472 µg/mL) | NCC [3]: 38% | ΔTm [4]: 24 °C | MIC [5]: 1.4 µM (≈ 0.945 µg/mL)

N=C(N)CCNC(=O)c1cc(NC(=O)c2ccc(C(=O)Nc3cc(C(=O)NCCC(=N)N)n(CC4CC4)c3)c([N+](=O)[O-])c2)cn1CC1CC1
MIC [1]: 2.8 µM (≈ 1.89 µg/mL) | MIC [2]: 1.4 µM (≈ 0.943 µg/mL) | NCC [3]: 87% | ΔTm [4]: 28 °C | MIC [5]: 2.8 µM (≈ 1.89 µg/mL)

CC(C)CCn1cc(NC(=O)c2ccc(C(=O)Nc3cc(C(=O)NCCC(=N)N)n(CCC(C)C)c3)nc2)cc1C(=O)NCCC(=N)N
MIC [1]: 0.7 µM (≈ 0.463 µg/mL) | MIC [2]: 1.4 µM (≈ 0.927 µg/mL) | NCC [3]: 3% | ΔTm [4]: 25 °C | MIC [5]: 1.4 µM (≈ 0.927 µg/mL)

CC(C)CCn1cc(NC(=O)CCCCC(=O)Nc2cc(C(=O)NCCC(=N)N)n(CCC(C)C)c2)cc1C(=O)NCCC(=N)N
MIC [1]: > 45.5 µM | MIC [2]: > 45.5 µM | NCC [3]: 87% | ΔTm [4]: 10 °C | MIC [5]: > 45.5 µM

CC(C)CCn1cc(NC(=O)c2ccc3cc(C(=O)Nc4cc(C(=O)NCCC(=N)N)n(CCC(C)C)c4)ccc3c2)cc1C(=O)NCCC(=N)N
MIC [1]: > 45.5 µM | MIC [2]: > 45.5 µM | NCC [3]: 0% | ΔTm [4]: 24 °C | MIC [5]: > 45.5 µM

N=C(N)CCNC(=O)c1cc(NC(=O)c2ccc(C(=O)Nc3cc(C(=O)NCCC(=N)N)n(CC4CC4)c3)nc2)cn1CC1CC1
MIC [1]: 1.4 µM (≈ 0.882 µg/mL) | MIC [2]: 1.4 µM (≈ 0.882 µg/mL) | NCC [3]: 82% | ΔTm [4]: 27 °C | MIC [5]: 2.8 µM (≈ 1.76 µg/mL)

CCC/N=C(\N)CCNC(=O)c1cc(NC(=O)c2ccc(C(=O)Nc3cc(C(=O)NCC/C(N)=N/CCC)n(CCC(C)C)c3)cc2)cn1CCC(C)C
MIC [1]: 1.4 µM (≈ 1.04 µg/mL) | MIC [2]: 1.4 µM (≈ 1.04 µg/mL) | NCC [3]: 15% | ΔTm [4]: 26 °C | MIC [5]: 1.4 µM (≈ 1.04 µg/mL)

CC(C)CCn1cc(NC(=O)c2ccc(C(=O)Nc3cc(C(=O)NCCC(=N)N)n(CCC(C)C)c3)c([N+](=O)[O-])c2)cc1C(=O)NCCC(=N)N
MIC [1]: 1.4 µM (≈ 0.988 µg/mL) | MIC [2]: 1.4 µM (≈ 0.988 µg/mL) | NCC [3]: 42% | ΔTm [4]: 25 °C | MIC [5]: 1.4 µM (≈ 0.988 µg/mL)

CC(C)CCn1cc(NC(=O)c2ccc(C(=O)Nc3cc(C(=O)NCCN)n(CCC(C)C)c3)cc2)cc1C(=O)NCCN
MIC [1]: 11.4 µM (≈ 6.92 µg/mL) | MIC [2]: 2.8 µM (≈ 1.7 µg/mL) | NCC [3]: 24% | ΔTm [4]: 20 °C | MIC [5]: 11.4 µM (≈ 6.92 µg/mL)

N=C(N)CCNC(=O)c1cc(NC(=O)c2cc(C(=O)Nc3cc(C(=O)NCCC(=N)N)n(CC4CC4)c3)[nH]n2)cn1CC1CC1
MIC [1]: 5.7 µM (≈ 3.53 µg/mL) | MIC [2]: 2.8 µM (≈ 1.73 µg/mL) | NCC [3]: 88% | ΔTm [4]: 26 °C | MIC [5]: 5.7 µM (≈ 3.53 µg/mL)

Cn1cc(NC(=O)c2cc(NC(=O)c3cc(NC=O)cn3C)cn2C)cc1C(=O)NCCC(=N)N [STALLIMYCIN]
MIC [1]: > 45.5 µM | MIC [2]: > 45.5 µM | NCC [3]: 79% | ΔTm [6]: 26 | MIC [5]: > 45.5 µM

Cc1cc(C(=O)Nc2cc(C(=O)NCCC(=N)N)n(CC3CC3)c2)ccc1C(=O)Nc1cc(C(=O)NCCC(=N)N)n(CC2CC2)c1
MIC [1]: 2.8 µM (≈ 1.8 µg/mL) | MIC [2]: 2.8 µM (≈ 1.8 µg/mL) | NCC [3]: 87% | ΔTm [4]: 26 °C | MIC [5]: 2.8 µM (≈ 1.8 µg/mL)

CC/N=C(\N)CCNC(=O)c1cc(NC(=O)c2ccc(C(=O)Nc3cc(C(=O)NCC/C(N)=N/CC)n(CCC(C)C)c3)cc2)cn1CCC(C)C
MIC [1]: 1.4 µM (≈ 1 µg/mL) | MIC [2]: 1.4 µM (≈ 1 µg/mL) | NCC [3]: 74% | ΔTm [4]: 27 °C | MIC [5]: 1.4 µM (≈ 1 µg/mL)

CC(C)CCn1cc(NC(=O)C2=CC=C(C(=O)Nc3cc(C(=O)NCCC(=N)N)n(CCC(C)C)c3)CC2)cc1C(=O)NCCC(=N)N
MIC [1]: 1.4 µM (≈ 0.928 µg/mL) | MIC [2]: 0.7 µM (≈ 0.464 µg/mL) | NCC [3]: 23% | ΔTm [4]: 26 °C | MIC [5]: 1.4 µM (≈ 0.928 µg/mL)

C/N=C(\N)CCNC(=O)c1cc(NC(=O)c2ccc(C(=O)Nc3cc(C(=O)NCC/C(N)=N/C)n(CCC(C)C)c3)cc2)cn1CCC(C)C
MIC [1]: 1.4 µM (≈ 0.964 µg/mL) | MIC [2]: 0.7 µM (≈ 0.482 µg/mL) | ΔTm [4]: 28 °C | MIC [5]: 1.4 µM (≈ 0.964 µg/mL)

Cc1cc(C(=O)Nc2cc(C(=O)NCCC(=N)N)n(CCC(C)C)c2)c(C)cc1C(=O)Nc1cc(C(=O)NCCC(=N)N)n(CCC(C)C)c1
MIC [1]: > 45.5 µM | MIC [2]: 11.4 µM (≈ 7.85 µg/mL) | NCC [3]: 75% | ΔTm [4]: 12 °C | MIC [5]: > 45.5 µM

CC(C)CCn1cc(NC(=O)c2ccc(C(=O)Nc3cc(C(=O)NCCN=C(N)N)n(CCC(C)C)c3)cc2)cc1C(=O)NCCN=C(N)N
MIC [1]: 1.4 µM (≈ 0.967 µg/mL) | MIC [2]: 0.7 µM (≈ 0.484 µg/mL) | NCC [3]: 5% | ΔTm [4]: 25 °C | MIC [5]: 1.4 µM (≈ 0.967 µg/mL)

C/N=C(/CCNC(=O)c1cc(NC(=O)c2ccc(C(=O)Nc3cc(C(=O)NCC/C(=N/C)NC)n(CCC(C)C)c3)cc2)cn1CCC(C)C)NC
MIC [1]: 1.4 µM (≈ 1 µg/mL) | MIC [2]: 1.4 µM (≈ 1 µg/mL) | ΔTm [4]: 26 °C | MIC [5]: 1.4 µM (≈ 1 µg/mL)

N=C(N)CCNC(=O)c1cc(NC(=O)c2ccc(C(=O)Nc3cc(C(=O)NCCC(=N)N)n(CC4CC4)c3)s2)cn1CC1CC1
MIC [1]: 1.4 µM (≈ 0.889 µg/mL) | MIC [2]: 1.4 µM (≈ 0.889 µg/mL) | NCC [3]: 65% | ΔTm [4]: 27 °C | MIC [5]: 2.8 µM (≈ 1.78 µg/mL)

CNC(=N)CCNC(=O)c1cc(NC(=O)c2ccc(C(=O)Nc3cc(C(=O)NCCC(=N)NC)n(CCC(C)C)c3)cc2)cn1CCC(C)C
NCC [3]: 78%

CC(C)CCn1cc(NC(=O)c2ccnc(C(=O)Nc3cc(C(=O)NCCC(=N)N)n(CCC(C)C)c3)c2)cc1C(=O)NCCC(=N)N
MIC [1]: 22.7 µM (≈ 15 µg/mL) | MIC [2]: 2.8 µM (≈ 1.85 µg/mL) | NCC [3]: 6% | ΔTm [4]: 11 °C | MIC [5]: 22.7 µM (≈ 15 µg/mL)

CN=C(CCNC(=O)c1cc(NC(=O)c2ccc(C(=O)Nc3cc(C(=O)NCCC(=NC)NC)n(CCC(C)C)c3)cc2)cn1CCC(C)C)NC
NCC [3]: 50%

CC(C)CCn1cc(NC(=O)c2ccc(C(=O)Nc3cc(C(=O)NCCC(=N)N)n(CCC(C)C)c3)c3ccccc23)cc1C(=O)NCCC(=N)N
MIC [1]: 2.8 µM (≈ 1.99 µg/mL) | MIC [2]: 2.8 µM (≈ 1.99 µg/mL) | NCC [3]: 15% | ΔTm [4]: 20 °C | MIC [5]: 5.7 µM (≈ 4.05 µg/mL)
